Rows were chosen to be rich in hits. Some 3.9% of all compounds tested hit in one or more screens of this group.
STAT1 activator = STAT1 signaling activators, primary screen, cell-based, HTS, luciferase reporter | NIH 3T3 STAT1-luciferase reporter, IFN-gamma, luminescence; 100% = IFN-gamma alone, no compound | activation (% of control), % at 5.5 µM | 200,000 compounds, 2.6% hits;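 active = activation above the screen-wide mean activation plus 3 SD, cut at about 130% in these data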;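 note: raw ratio to IFN-gamma control signal so 100% means no change and 0% no light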
STAT1 blocker = STAT1 signaling inhibitors, primary screen, cell-based, HTS, luciferase reporter; NIH 3T3 STAT1-luciferase reporter, IFN-gamma, luminescence; inhibition, % at 5.5 µM; 200,000 compounds, 0.35% hits;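 active = inhibition above a set limit, the mean inhibition across all tested compounds plus 3 SD, cut at about 34% in these data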;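 note: 0% = IFN-gamma with DMSO and 100% = IFN-gamma with 300 µM nifuroxazide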
STAT3 activator = IL-6 driven STAT3 reporter potentiators, primary screen, U3A cells, luciferase, luminescence, MLSCN library | activation (% of control), % at 5.6 µM | 190,000 compounds, 0.91% hits | IL-6 STAT3-luciferase reporter; 100% = signal with IL-6 EC80 alone;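 active = activation above the screen-wide mean of compound activation plus 3 SD, cut at about 130% in these data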;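 note: 0% = background luminescence of wells with medium and substrate only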
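Detection: reporter luminescence signal / Assay system: STAT1-lacking human U3A cells, STAT3 luciferase reporter / Incubation: compound pre-incubation 1 h before IL-6, then 6 h stimulation at 37 °C / Control set: IL-6-only high control / Read-out: % activation relative to IL-6 control / Probe or stimulus: Interleukin-6, 33 ng/mL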
Pf gamet viab = late stage P. falciparum gametocyte viability inhibitors, primary screen, ATP luminescence, HTS | inhibition, % at 10.9 µM | P. falciparum stage V gametocytes, 24 h | 150,000 compounds, 0.065% hits;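 active = inhibition above the mean plus 3 SD of compounds within the control limits, set per campaign, cut at about 38% in these data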;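 note: 0% = DMSO wells and 100% = medium only without gametocytes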
APP 5'UTR act = activators of APP 5'UTR luciferase reporter, primary screen, SH-SY5Y cells; SH-SY5Y APP 5'UTR luciferase reporter, luminescence; zero percent = DMSO vehicle wells; activation, % at 2 µM; 190,000 compounds, 1% hits; AID 1276, 2008;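 active = activation above a set limit, based on mean plus 3 SD of controls, cut at about 140% in these data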
NF-kB expr up = activators of NF-kB expression in neurons, primary screen, cell-based, HTS; fold change at 12.5 µM; human neuronal cells, NF-kB reporter expression; stronger effect = higher value; 190,000 compounds, 1.6% hits; AID 1239, 2008; in the data active = fold change above about 3.3
The depositor's hits bear a star.

Results for Cc1nc(NC(=O)c2ccccc2)nc2cc3c(cc12)OCO3 ?
STAT1 activator: 129*; STAT1 blocker: -33; STAT3 activator: 110; APP 5'UTR act: 34; NF-kB expr up: 1.6

How did COC(=O)c1ccc(NC(=O)CS(=O)(=O)c2ccccc2)cc1 do in these assays?
Pf gamet viab: -5

How did Cc1[nH]c2ccccc2c1C(=O)CSC(=S)N(C)C do in these assays?
STAT1 activator: 130*; STAT1 blocker: -33; STAT3 activator: 99; Pf gamet viab: -9; APP 5'UTR act: 27; NF-kB expr up: 1.6

Results for CCOC(=O)c1cc(C(C)=O)c(=O)[nH]c1C ?
STAT1 activator: 104; STAT1 blocker: -5; STAT3 activator: 99; Pf gamet viab: 1; APP 5'UTR act: 222*; NF-kB expr up: 1.1

Results for CC(=O)Nc1ccc(S(=O)(=O)NC2CC3CCC2C3)cc1 (stereo not given) ?
Pf gamet viab: 0

How did CNC(=O)c1sc(-c2ccc(Cl)cc2)nc1C do in these assays?
STAT1 activator: 142*; STAT1 blocker: -45; STAT3 activator: 89; NF-kB expr up: 2.1

Results for CCc1ccc(OCCOCC(O)CNC2CCCC2)cc1 (stereo not given) ?
STAT1 activator: 97; STAT1 blocker: 1; STAT3 activator: 98; Pf gamet viab: -4; APP 5'UTR act: 21

How did c1ccc2oc(-c3csc(NCC4CCCO4)n3)cc2c1 (stereo not given) do in these assays?
STAT1 activator: 148*; STAT1 blocker: -52; STAT3 activator: 81; Pf gamet viab: 18; APP 5'UTR act: 169*; NF-kB expr up: 9.1*

How did Cc1nc2ccccc2c(=O)n1/N=C/c1ccccn1 do in these assays?
STAT1 activator: 123; STAT1 blocker: -25; STAT3 activator: 96; APP 5'UTR act: 4; NF-kB expr up: 1.2

How did Cc1cc(C(=O)CSc2nnnn2C)c(C)n1-c1ccc2c(c1)OCCO2 do in these assays?
STAT1 activator: 138*; STAT1 blocker: -41; STAT3 activator: 118; APP 5'UTR act: 33; NF-kB expr up: 2.2

What do the screens show for `Cc1cc(C)c2nc3sc(C(=O)N4CCOCC4)c(N)c3cc2c1`?
Pf gamet viab: -16

What do the screens show for `COc1ccc(NC(=O)c2noc3c2CCC3)cc1`?
STAT1 activator: 139*; STAT1 blocker: -42; STAT3 activator: 97; Pf gamet viab: -8; APP 5'UTR act: 143*; NF-kB expr up: 4*

How did CCOc1ccc(C(=O)NC(=S)Nc2ccccc2N2CCOCC2)cc1Br do in these assays?
STAT1 activator: 100; STAT1 blocker: -1; STAT3 activator: 98; Pf gamet viab: -23; APP 5'UTR act: 8; NF-kB expr up: 0.54

What do the screens show for `CCN1/C(=C2\OC(=S)N(C)C2=O)Sc2ccccc21`?
STAT1 activator: 121; STAT1 blocker: -23; STAT3 activator: 100; Pf gamet viab: -16; APP 5'UTR act: 1; NF-kB expr up: 1.4

Results for O=C1NC2(C=Cc3c(ccc4ccccc34)O2)Oc2ccccc21 (stereo not given) ?
STAT1 activator: 141*; STAT1 blocker: -46; STAT3 activator: 114; APP 5'UTR act: 3; NF-kB expr up: 1.5

Results for COc1ccc(-c2cc3c(nn2)-c2ccccc2C3=O)cc1 ?
STAT1 activator: 42; STAT1 blocker: 62*; STAT3 activator: 25; Pf gamet viab: -28; APP 5'UTR act: 45; NF-kB expr up: 1.6

How did O=C(CNC(=O)c1ccc(N2C(=O)c3ccccc3C2=O)cc1)OCC(=O)c1ccc(Cl)cc1 do in these assays?
STAT1 activator: 101; STAT1 blocker: -1; STAT3 activator: 98; Pf gamet viab: 2; APP 5'UTR act: 0; NF-kB expr up: 0.79

Results for O=c1/c(=C\c2ccc(F)cc2)sc2n1CCCN=2 ?
STAT1 activator: 149*; STAT1 blocker: -52; STAT3 activator: 101; Pf gamet viab: -9; APP 5'UTR act: 170*; NF-kB expr up: 2.4

Results for Cc1nc(N2CCOCC2)[nH]c(=O)c1C(O)C(Cl)(Cl)Cl (stereo not given) ?
Pf gamet viab: -4

What do the screens show for `CC1(C(=O)NCC2CCCO2)Oc2cccnc2NC1=O` (stereo not given)?
STAT1 activator: 101; STAT1 blocker: -3; STAT3 activator: 100; Pf gamet viab: 7; APP 5'UTR act: -2

Results for Cc1ccc(-c2nnnn2C2C/C(=N\NC(N)=S)C3OCC2O3)cc1 (stereo not given) ?
STAT1 activator: 110; STAT1 blocker: -8; STAT3 activator: 104; Pf gamet viab: -14; APP 5'UTR act: 4; NF-kB expr up: 1.2

What do the screens show for `Clc1ccc(COn2c(-c3ccc(Cl)cc3)nc3ccccc32)cc1`?
STAT1 activator: 92; STAT1 blocker: 8; STAT3 activator: 89; Pf gamet viab: -38; NF-kB expr up: 0.93

How did CCCOC(=O)c1ccc(NC(=O)c2cc(=O)[nH]c3ccccc23)cc1 do in these assays?
Pf gamet viab: 23

How did COc1cc(/C=N/Nc2cccc3cccnc23)cc(OC)c1O do in these assays?
STAT1 activator: 112; STAT1 blocker: -14; STAT3 activator: 99; Pf gamet viab: 2; APP 5'UTR act: 36; NF-kB expr up: 2.5

What do the screens show for `Cc1csc(Nc2cccc3ccccc23)n1`?
STAT1 activator: 104; STAT1 blocker: -4; STAT3 activator: 88; Pf gamet viab: -8; APP 5'UTR act: 22; NF-kB expr up: 1.4

Results for O=C(CC1NCCc2ccccc21)Nc1ccc(Cl)cc1 (stereo not given) ?
STAT1 activator: 97; STAT1 blocker: 1; STAT3 activator: 133*; APP 5'UTR act: 6; NF-kB expr up: 0.99

How did O=[N+]([O-])c1ccc2nc(-c3ccc(OC(F)F)cc3)cn2c1 do in these assays?
STAT1 activator: 120; STAT1 blocker: -21; STAT3 activator: 46; Pf gamet viab: -18; APP 5'UTR act: 82; NF-kB expr up: 3.5*

Results for C/C(=N\NC(=O)c1ccccc1NC(=O)c1ccc(Cl)cc1)c1ccncc1 ?
STAT1 activator: 11; STAT1 blocker: 96*; STAT3 activator: 8; Pf gamet viab: -3; APP 5'UTR act: 62; NF-kB expr up: 3.2

How did S=C(c1ccc(-c2ccccc2Cl)o1)N1CCCCC1 do in these assays?
STAT1 activator: 141*; STAT1 blocker: -45; STAT3 activator: 98; Pf gamet viab: -5; APP 5'UTR act: 88; NF-kB expr up: 0.95

Results for COc1ccc(C(=O)CSc2ccc(-c3ccccc3)nn2)cc1 ?
STAT1 activator: 100; STAT1 blocker: 0; STAT3 activator: 96; APP 5'UTR act: 8; NF-kB expr up: 1.3

From PubChem BioAssay
